The record followed here is ChEMBL document CHEMBL3352466 (J Med Chem, 2014).

The structures appear in SMILES notation. Activity calls are given as the source filed them. No cut-off for these calls is given here.

Data set [1] concerns Mus musculus. Description: Toxicity in BALB/c mouse assessed as kidney chronic progressive nephropathy at 30 to 300 mg/kg, ip administered as single dose measured after 15 days by histopathological analysis. Type of data set: organism-based. The arrangement: dose 30-300 mg/kg, route intraperitoneal. The conditions noted are these: in vivo, 360 h. The method, boiled down: (§1)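 Male BALB/c mice, 8 weeks old, randomized into six groups (n = 10): single i.p. dose of 0 (vehicle), 30, 100, 200 or 300 mg/kg on day zero, or untreated normal control. Monitored for anaphylactic/allergic responses and body weight; at end, liver, lung, kidney and spleen formalin-fixed, paraffin-embedded, H&E-stained and graded histopathologically for lesions.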

The test system of data set [2] is A549. Description: Induction of apoptosis in human A549 cells assessed as caspase-3 activation at 100 nM after 12 to 48 hrs by Western blot method. It is filed as functional, cell-based. The gist of the method:
(§2)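 A-549 cells treated with 100 nM for indicated times, then harvested and lysed; caspase cleavage determined by Western blot.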

For data set [3], the system named is HCT-116. Description: Antitumor activity against human HCT116 cells xenografted in nu/nu mouse assessed as tumor regression at 5 mg/kg, iv qd for 7 days and then intraperitoneally once every day to the end. Type of data set: functional, organism-based. The arrangement: dose 5 mg/kg. The gist of the method: (§3)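 HCT116 colorectal xenografts grown to about 200 mm3, mice randomized into four groups (n = 8): vehicle, 5 or 10 mg/kg QD (i.v. for 7 days, then i.p. daily to end), or 100 mg/kg QWK. Vehicle saline with 5% DMSO and 5% cremophor. Tumour growth and body weight measured three times weekly; complete regression counted; Student's t-test.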

Data set [4] concerns A549. Description: Induction of apoptosis in human A549 cells assessed as caspase-8 activation at 100 nM after 12 to 48 hrs by Western blot method. It is filed as functional, cell-based. The gist of the method: as §2
Data set [5] relates to A549. Nature of the data set: Induction of apoptosis in human A549 cells assessed as caspase-9 activation at 100 nM after 12 to 48 hrs by Western blot method. Type of data set: functional, cell-based. The gist of the method:
as §2

The subject of data set [6] is Mus musculus. Description: Toxicity in BALB/c mouse assessed as liver inflammatory cell infiltration at 30 to 300 mg/kg, ip administered as single dose measured after 15 days by histopathological analysis. It is filed as organism-based. The arrangement: dose 30-300 mg/kg, route intraperitoneal. The conditions noted are these: in vivo, 360 h. The gist of the method: as §1

Data set [7] relates to A549. Nature of the data set: Induction of apoptosis in human A549 cells assessed as viable cells level at 100 nM after 24 hrs by Annexin V-FITC/propidium iodide double staining based FACS method (reference value: 98.0%). It is filed as functional.
In data set [8] the target is Cellular tumor antigen p53 (Homo sapiens) (UniProt P04637). Description: Activation of p53 Ser15 phosphorylation in human A549 cells at 100 nM after 0.5 to 4 hrs by Western blot method. Type of data set: cell-based. The method, boiled down:
(§4)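 A-549 cells exposed to 100 nM for the indicated times; whole-cell extracts immunoblotted with phospho-specific antibodies (p-ATM, p-ATR, p-Chk1, p-Chk2, p-H2AX, p-p53), with pan antibody to each protein and β-actin as loading controls.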

For data set [9], the system named is A549. Description: Increase in FADD protein expression in human A549 cells at 100 nM by Western blot method. It is filed as functional, cell-based. The method, boiled down: (§5)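 Whole-cell lysates from A-549 cells given 100 nM or vehicle for the indicated hours; apoptosis-related proteins detected by Western blotting.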
In data set [10] the test system is A549. Nature of the data set: Induction of apoptosis in human A549 cells assessed as cell membrane blebbing at 100 nM after 24 to 48 hrs by phase contrast microscopy. It is filed as functional, cell-based. The gist of the method:
(§6)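 A-549 cells incubated without or with 100 nM for 24 or 48 h; morphology observed under phase-contrast microscope and photographed.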

Data set [11] deals with A549. Nature of the data set: Induction of apoptosis in human A549 cells assessed as viable cells level at 100 nM after 48 hrs by Annexin V-FITC/propidium iodide double staining based FACS method (reference value: 97.10%). Type of data set: functional. The gist of the method:
(§7)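 A549 cells given vehicle or 100 nM for 24 or 48 h, trypsinized, washed in ice-cold PBS, labelled with annexin V-FITC and propidium iodide 15 min at room temperature in the dark, then analysed by flow cytometry.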

Data set [12] deals with A549. Nature of the data set: Decrease in Bcl-2 protein expression in human A549 cells at 100 nM by Western blot method. Type of data set: functional, cell-based. The method, boiled down: as §5
A short description of data set [13]: Toxicity in BALB/c mouse at 30 to 300 mg/kg, ip administered as single dose measured after 15 days. Type of data set: organism-based. The arrangement: dose 30-300 mg/kg, route intraperitoneal. The note with it: in vivo. The method, boiled down: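 Acute toxicity in 8-week-old male BALB/c mice, with 10 mice per group, after one i.p. injection on day zero of vehicle or 30, 100, 200 or 300 mg/kg. An uninjected group served as normal control. Body weight and allergic or anaphylactic signs were monitored. At the end, liver, lung, kidney and spleen were formalin-fixed, paraffin-embedded, H&E-stained, and graded histopathologically for lesions.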

In data set [14] the test system is A549. Description: Induction of apoptosis in human A549 cells assessed as early apoptosis cells level at 100 nM after 48 hrs by Annexin V-FITC/propidium iodide double staining based FACS method (reference value: 0.6%). It is filed as functional. The method, boiled down: as §7
Data set [15] deals with HCT-116. Description: Antitumor activity against human HCT116 cells xenografted in nu/nu mouse assessed as tumor regression at 10 mg/kg, iv qd for 7 days and then intraperitoneally once every day to the end. It is filed as functional, organism-based. The arrangement: dose 10 mg/kg. The method, boiled down:
as §3

Data set [16] relates to A549. Nature of the data set: Induction of apoptosis in human A549 cells assessed as early apoptosis cells level at 100 nM after 24 hrs by Annexin V-FITC/propidium iodide double staining based FACS method (reference value: 0.2%). Type of data set: functional. The gist of the method:
as §7

Data set [17] has as its system A549. Nature of the data set: Induction of cell cycle arrest in human A549 cells assessed as accumulation at S phase at 30 to 300 nM after 24 hrs by propidium iodide staining based flow cytometry. Type of data set: functional. The method, boiled down:
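A-549 cells treated with 0, 30, 100 or 300 nM for 24 h, fixed in ice-cold 70% EtOH, stained with propidium iodide; phase populations calculated from ploidy by flow cytometry.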

For data set [18], the system named is A549. Description: Induction of apoptosis in human A549 cells assessed as cell shrinkage at 100 nM after 24 to 48 hrs by phase contrast microscopy. It is filed as functional, cell-based. The method, boiled down: as §6
The target in data set [19] is Serine-protein kinase ATM (Homo sapiens) (UniProt Q13315). Nature of the data set: Induction of ATM activation in human A549 cells assessed as histone H2AX Ser139 phosphorylation at 100 nM after 0.5 to 4 hrs by Western blot method. It is filed as cell-based. The method, boiled down:
as §4

Data set [20] has as its system A549. Description: Induction of apoptosis in human A549 cells assessed as necrosis cells level at 100 nM after 48 hrs by Annexin V-FITC/propidium iodide double staining based FACS method (reference value: 0.9%). Type of data set: functional. The method, boiled down: as §7
For data set [21], the system named is A549. Nature of the data set: Induction of apoptosis in human A549 cells assessed as late apoptosis cells level at 100 nM after 48 hrs by Annexin V-FITC/propidium iodide double staining based FACS method (reference value: 1.4%). Type of data set: functional.
Data set [22] concerns Mus musculus. Description: Toxicity in BALB/c mouse assessed as kidney renal tubule regeneration at 30 to 300 mg/kg, ip administered as single dose measured after 15 days by histopathological analysis. Type of data set: organism-based. The arrangement: dose 30-300 mg/kg, route intraperitoneal. The conditions noted are these: in vivo, 360 h. The method, boiled down: as §1

Data set [23] concerns Mus musculus. Description: Toxicity in BALB/c mouse assessed as anaphylactic responses at 30 to 300 mg/kg, ip administered as single dose measured after 15 days. Type of data set: organism-based. The arrangement: dose 30-300 mg/kg, route intraperitoneal. The conditions noted are these: in vivo, 360 h. The method, boiled down:
as §1

The test system of data set [24] is A549. Nature of the data set: Induction of apoptosis in human A549 cells assessed as necrosis cells level at 100 nM after 24 hrs by Annexin V-FITC/propidium iodide double staining based FACS method (reference value: 0.9%). Type of data set: functional. The method, boiled down:
as §7

Sequence of Serine-protein kinase ATM (Homo sapiens) (Q13315 whole entry): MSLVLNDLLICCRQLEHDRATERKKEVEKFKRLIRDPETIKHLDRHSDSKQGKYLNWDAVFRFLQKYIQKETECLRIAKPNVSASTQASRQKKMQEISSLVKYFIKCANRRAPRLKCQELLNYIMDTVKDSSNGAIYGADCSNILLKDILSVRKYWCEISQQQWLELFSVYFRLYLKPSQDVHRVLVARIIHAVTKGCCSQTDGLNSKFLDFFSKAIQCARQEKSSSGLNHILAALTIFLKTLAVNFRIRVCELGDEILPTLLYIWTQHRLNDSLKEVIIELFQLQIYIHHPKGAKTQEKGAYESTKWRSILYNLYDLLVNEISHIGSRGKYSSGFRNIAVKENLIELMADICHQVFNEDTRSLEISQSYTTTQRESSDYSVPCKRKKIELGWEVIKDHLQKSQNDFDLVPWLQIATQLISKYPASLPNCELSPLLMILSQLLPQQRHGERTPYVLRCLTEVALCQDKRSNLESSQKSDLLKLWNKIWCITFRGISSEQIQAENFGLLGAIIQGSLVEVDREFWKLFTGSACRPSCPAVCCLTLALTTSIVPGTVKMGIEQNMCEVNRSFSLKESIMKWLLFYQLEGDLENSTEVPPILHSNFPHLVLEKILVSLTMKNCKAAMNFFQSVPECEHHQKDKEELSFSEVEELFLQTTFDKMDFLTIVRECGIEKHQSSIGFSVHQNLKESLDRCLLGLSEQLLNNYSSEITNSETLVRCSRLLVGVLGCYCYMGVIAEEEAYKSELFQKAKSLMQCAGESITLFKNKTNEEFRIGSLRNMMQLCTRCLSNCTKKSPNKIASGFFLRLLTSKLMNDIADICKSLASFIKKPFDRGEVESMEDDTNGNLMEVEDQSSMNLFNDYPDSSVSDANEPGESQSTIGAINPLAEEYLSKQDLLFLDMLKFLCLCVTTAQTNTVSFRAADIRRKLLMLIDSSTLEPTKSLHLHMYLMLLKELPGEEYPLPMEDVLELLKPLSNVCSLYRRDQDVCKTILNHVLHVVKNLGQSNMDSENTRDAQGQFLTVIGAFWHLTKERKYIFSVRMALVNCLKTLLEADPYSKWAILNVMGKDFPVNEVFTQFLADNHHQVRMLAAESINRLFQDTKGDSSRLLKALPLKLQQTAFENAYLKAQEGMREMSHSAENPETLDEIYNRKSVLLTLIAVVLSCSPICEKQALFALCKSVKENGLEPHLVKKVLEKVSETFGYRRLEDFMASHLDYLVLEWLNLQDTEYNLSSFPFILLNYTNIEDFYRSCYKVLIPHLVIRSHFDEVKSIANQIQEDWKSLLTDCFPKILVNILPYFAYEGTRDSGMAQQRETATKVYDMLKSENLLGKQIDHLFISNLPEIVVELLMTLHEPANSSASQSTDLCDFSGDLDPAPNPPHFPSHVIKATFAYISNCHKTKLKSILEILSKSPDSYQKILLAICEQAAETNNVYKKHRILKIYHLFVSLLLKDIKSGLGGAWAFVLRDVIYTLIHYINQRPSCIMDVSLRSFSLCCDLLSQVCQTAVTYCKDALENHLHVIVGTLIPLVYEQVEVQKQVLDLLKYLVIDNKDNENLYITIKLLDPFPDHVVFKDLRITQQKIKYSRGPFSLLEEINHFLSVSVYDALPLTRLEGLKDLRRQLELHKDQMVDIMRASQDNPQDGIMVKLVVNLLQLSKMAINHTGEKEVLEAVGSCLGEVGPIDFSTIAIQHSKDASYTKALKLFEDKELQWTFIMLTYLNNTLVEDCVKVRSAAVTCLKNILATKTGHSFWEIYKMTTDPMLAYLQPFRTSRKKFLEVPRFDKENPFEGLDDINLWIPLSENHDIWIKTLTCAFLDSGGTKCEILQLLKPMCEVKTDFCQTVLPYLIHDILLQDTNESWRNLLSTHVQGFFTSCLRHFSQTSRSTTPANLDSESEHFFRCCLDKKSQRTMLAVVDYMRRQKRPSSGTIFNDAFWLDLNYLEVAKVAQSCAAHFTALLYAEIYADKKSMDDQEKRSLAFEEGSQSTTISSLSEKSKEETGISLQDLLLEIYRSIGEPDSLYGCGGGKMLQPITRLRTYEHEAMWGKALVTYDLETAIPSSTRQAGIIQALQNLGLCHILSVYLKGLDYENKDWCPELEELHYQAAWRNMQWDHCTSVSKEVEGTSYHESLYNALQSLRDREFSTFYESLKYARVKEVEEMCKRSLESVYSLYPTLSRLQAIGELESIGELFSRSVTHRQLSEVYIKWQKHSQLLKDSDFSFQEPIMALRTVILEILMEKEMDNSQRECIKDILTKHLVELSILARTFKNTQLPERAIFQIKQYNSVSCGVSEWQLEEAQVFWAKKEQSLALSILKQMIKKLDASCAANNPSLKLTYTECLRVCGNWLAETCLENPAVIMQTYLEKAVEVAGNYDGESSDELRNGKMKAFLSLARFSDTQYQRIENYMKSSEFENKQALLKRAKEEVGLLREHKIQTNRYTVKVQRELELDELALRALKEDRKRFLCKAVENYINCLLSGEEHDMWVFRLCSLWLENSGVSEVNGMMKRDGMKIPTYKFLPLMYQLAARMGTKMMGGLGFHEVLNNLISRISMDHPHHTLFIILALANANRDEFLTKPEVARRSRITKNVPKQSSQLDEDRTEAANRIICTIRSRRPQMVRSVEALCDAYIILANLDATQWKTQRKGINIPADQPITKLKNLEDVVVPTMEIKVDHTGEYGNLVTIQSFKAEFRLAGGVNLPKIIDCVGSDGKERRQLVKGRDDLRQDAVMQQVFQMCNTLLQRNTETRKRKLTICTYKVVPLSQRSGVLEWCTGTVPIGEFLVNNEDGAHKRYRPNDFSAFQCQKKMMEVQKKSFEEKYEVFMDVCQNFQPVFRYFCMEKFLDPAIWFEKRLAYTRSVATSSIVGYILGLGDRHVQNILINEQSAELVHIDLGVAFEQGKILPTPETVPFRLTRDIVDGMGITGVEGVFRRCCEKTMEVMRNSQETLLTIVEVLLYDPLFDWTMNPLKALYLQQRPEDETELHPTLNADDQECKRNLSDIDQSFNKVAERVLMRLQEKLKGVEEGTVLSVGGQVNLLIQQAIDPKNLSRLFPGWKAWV
Sequence of Cellular tumor antigen p53 (Homo sapiens) (P04637 whole entry, looked up): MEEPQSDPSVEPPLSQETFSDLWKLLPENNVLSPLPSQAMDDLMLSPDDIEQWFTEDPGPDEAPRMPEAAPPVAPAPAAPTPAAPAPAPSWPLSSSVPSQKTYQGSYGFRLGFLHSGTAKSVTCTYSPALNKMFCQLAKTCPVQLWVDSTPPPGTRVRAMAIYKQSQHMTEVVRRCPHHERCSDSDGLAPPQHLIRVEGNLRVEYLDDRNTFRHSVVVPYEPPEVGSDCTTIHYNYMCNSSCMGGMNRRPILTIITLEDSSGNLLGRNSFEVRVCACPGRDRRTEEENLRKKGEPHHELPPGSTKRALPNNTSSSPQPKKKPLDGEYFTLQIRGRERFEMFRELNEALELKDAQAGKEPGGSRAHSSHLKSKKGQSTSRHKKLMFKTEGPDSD

`CC[C@@]1(OC(=O)CN/C(Cc2ccc(OC)cc2)=N/S(=O)(=O)c2ccc(C)cc2)C(=O)OCc2c1cc1n(c2=O)Cc2cc3ccccc3nc2-1`: the Activity entry in data set [1] is listed as “Non-toxic”; in [6], “Non-toxic”; in [7], 95.5%; in data set [11] it was 56.8%; in data set [14], 1.6%; in data set [16], 0.7%. For the same compound, the Activity in data set [20] is listed as 9.1%; in [21], 32.5%; in data set [22], “Non-toxic”; in data set [23], “Non-toxic”; in [24], 0.8%. The outcome in data set [2], in data set [4], in data set [5], in data set [8], in data set [9] and in [10] was Active. Also, the outcome in data set [17], in [18] and in data set [19] was Active. Besides, the inhibition result in [3], in data set [12] and in data set [15] was “Active” in each case. Besides, the MTD at 360 h in data set [13] was 300 mg/kg.
